Usually MIC50 stands for the lowest concentration that inhibits either 50% of growth or 50% of the strains tested, depending on the study.

The subject of test [1] is Mycobacterium tuberculosis. Briefly: Antimycobacterial activity against Mycobacterium bovis BCG assessed as inhibition of microbial growth at 50 ug/ml incubated for 6 days by MABA method. Format: functional. The following applies: variant bovis BCG, 144 h, read-out: GI. The method in brief:
(§1)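 Microplate alamar blue assay in 7H9GC medium. Compounds dissolved in DMSO at 10 mg/mL (stock), diluted to 100, 50, 25, 10, 5, 1 and 0.5 ug/mL, each in triplicate. Frozen inoculum added at final 2.5 x 10^5 CFU/mL. Bacteria-alone and medium-alone control wells. Read by colour change and fluorescence. % inhibition = (test − M bkg)/(B − M bkg) x 100, mean of two experiments. MIC50 = lowest concentration giving ≥50% inhibition.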

Test [2] relates to Mycobacterium tuberculosis. The experiment in a line: Antimycobacterial activity against Mycobacterium bovis BCG assessed as inhibition of microbial growth at 100 ug/ml incubated for 6 days by MABA method. It is filed as functional. The following applies: variant bovis BCG, 144 h, read-out: GI. The essentials: as §1
A general note: Alamar Blue is a resazurin reagent that responds to reducing activity.

Test [3] relates to Mycobacterium tuberculosis. The experiment in a line: Antimycobacterial activity against Mycobacterium bovis BCG assessed as inhibition of microbial growth at 5 ug/ml incubated for 6 days by MABA method. Conditions: variant bovis BCG, 144 h, read-out: GI. Format: functional. The method in brief: as §1
For test [4], the system named is Mycobacterium tuberculosis. The experiment in a line: Antimycobacterial activity against Mycobacterium bovis BCG assessed as inhibition of microbial growth at 10 ug/ml incubated for 6 days by MABA method. The following applies: variant bovis BCG, 144 h, read-out: GI. Format: functional. The essentials: as §1
Test [5] concerns Mycobacterium tuberculosis. Briefly: Antimycobacterial activity against Mycobacterium bovis BCG assessed as inhibition of microbial growth incubated for 6 days by MABA method. The following applies: variant bovis BCG, 144 h. It is filed as functional. The essentials: as §1
The test system of test [6] is Mycobacterium tuberculosis. Briefly: Antimycobacterial activity against Mycobacterium bovis BCG assessed as inhibition of microbial growth at 0.5 to 100 ug/ml incubated for 6 days by MABA method. Format: functional, variant bovis BCG. The essentials: as §1
The test system of test [7] is Mycobacterium tuberculosis. Briefly: Antimycobacterial activity against Mycobacterium bovis BCG assessed as inhibition of microbial growth at 0.5 ug/ml incubated for 6 days by MABA method. Format: functional. Conditions: variant bovis BCG, 144 h, read-out: GI. The method in brief:
as §1

Test [8] has as its system Mycobacterium tuberculosis. The experiment in a line: Antimycobacterial activity against Mycobacterium bovis BCG assessed as inhibition of microbial growth at 1 ug/ml incubated for 6 days by MABA method. Conditions: variant bovis BCG, 144 h, read-out: GI. It is filed as functional. The essentials:
as §1

Take `CCc1cn([C@@H]2O[C@H](COC(C)=O)[C@@H](OC(C)=O)[C@@H]2F)c(=O)[nH]c1=O`: the inhibition of growth at 50 µg/mL in test [1] turned out to be 55%. Besides, in test [2], the inhibition of growth at 100 µg/mL came out at 75%.
Turning to `CCc1cn([C@@H]2O[C@H](CO)[C@@H](Br)[C@@H]2F)c(=O)[nH]c1=O`, the inhibition of growth at 5 µg/mL in test [3] came out at 50%. Further, the inhibition of growth at 10 µg/mL in test [4] was determined as 60%. In addition, the MIC50 in test [5] came to 5 µg/mL. Further, the inhibition of growth at 50 µg/mL in test [1] is 70%. Moreover, the inhibition of growth at 100 µg/mL in test [2] is 80%.
`CCc1cn([C@@H]2O[C@H](CO)C[C@@H]2F)c(=O)[nH]c1=O`: the inhibition of growth at 100 µg/mL in test [2] was determined as 25%.
For `O=c1[nH]c(=O)n([C@@H]2O[C@H](CO)[C@@H](O)[C@@H]2O)cc1CO`, the “growth inhibition (GI)” value in test [6] came out at 0%.
As to `CCc1cn([C@@H]2O[C@H](CO)[C@@H](O)[C@@H]2F)c(=O)[nH]c1=S`, the inhibition of growth at 50 µg/mL in test [1] came out at 55%. Besides, the inhibition of growth at 100 µg/mL in test [2] is 65%.
As for `CO[C@H]1/C=C/O[C@@]2(C)Oc3c(C)c(O)c4c(O)c(c(/C=N/N5CCN(C)CC5)c(O)c4c3C2=O)NC(=O)/C(C)=C\C=C\[C@H](C)[C@H](O)[C@@H](C)[C@@H](O)[C@@H](C)[C@H](OC(C)=O)[C@@H]1C` [RIFAMPIN], the inhibition of growth at 0.5 µg/mL in test [7] came to 100%.
With `Cc1cn([C@@H]2O[C@H](CO)[C@@H](Br)[C@@H]2O)c(=O)[nH]c1=O`, the inhibition of growth at 1 µg/mL in test [8] was found to be 40%.
Turning to `CCc1cn([C@@H]2O[C@H](CO)[C@@H](O)[C@@H]2F)c(=O)nc1N`, the inhibition of growth at 100 µg/mL in test [2] is 50%.
Take `O=c1[nH]c(=S)c(CO)cn1[C@@H]1O[C@H](CO)[C@@H](O)[C@@H]1O`: in test [3], the inhibition of growth at 5 µg/mL came out at 75%. Also, the inhibition of growth at 10 µg/mL in test [4] was determined as 90%. Further, the MIC50 in test [5] came out at 0.5 µg/mL. Besides, the inhibition of growth at 0.5 µg/mL in test [7] amounted to 50%. Besides, in test [1], the inhibition of growth at 50 µg/mL was determined as 100%. In addition, the inhibition of growth at 100 µg/mL in test [2] was determined as 100%.
For the compound `CCc1cn2c(nc1=O)O[C@@H]1[C@H](F)[C@H]2O[C@@H]1CO`, the inhibition of growth at 50 µg/mL in test [1] amounted to 25%. Moreover, the inhibition of growth at 100 µg/mL in test [2] turned out to be 25%.
As to `CCc1cn([C@@H]2O[C@H](CO)[C@@H](N=[N+]=[N-])[C@@H]2F)c(=O)[nH]c1=O`, in test [6], the “growth inhibition (GI)” value stood at 0%.
Consider `CCc1cn([C@H]2O[C@@H](CO)[C@H](O)[C@H]2F)c(=O)[nH]c1=O` (single isomer, unassigned), for which the “growth inhibition (GI)” value in test [6] is on record as 0%.
In the case of `COCc1cn([C@@H]2O[C@H](CO)[C@@H](O)[C@@H]2O)c(=O)nc1N`, the inhibition of growth at 10 µg/mL in test [4] worked out at 50%. Further, the inhibition of growth at 50 µg/mL in test [1] amounted to 60%. Moreover, the inhibition of growth at 100 µg/mL in test [2] turned out to be 80%.

(Values after ChEMBL document CHEMBL2046352, “Discovery of novel 5-(ethyl or hydroxymethyl) analogs of 2'-'up' fluoro (or hydroxyl) pyrimidine nucleosides as a new class of Mycobacterium tuberculosis, Mycobacterium bovis and Mycobacterium avium inhibitors” (Bioorg Med Chem, 2012).)
